Measurements of several laboratories.
Lines come from different studies, so protocols differ.
Organism: Trypanosoma brucei
Read-out: parasite growth

O=c1c(O[C@@H]2O[C@H](CO)[C@@H](O)[C@H](O)[C@H]2O)c(-c2ccc(O)c(O)c2)oc2cc(O)cc(O)c12  EC50 (resazurin; 48 h): > 20 µM
CC(=O)O[C@H]1C(=O)[C@@]2(C)[C@H]([C@H](OC(=O)c3ccccc3)[C@]3(O)C[C@H](OC(=O)[C@H](O)[C@@H](NC(=O)c4ccccc4)c4ccccc4)C(C)=C1C3(C)C)[C@]1(OC(C)=O)CO[C@@H]1C[C@@H]2O  EC50: 0.0076 µM
COc1ccc(C(=O)CSc2nc(C)cc(C)c2C#N)cc1  EC50 (resazurin): > 64 µM
N=C(N)c1ccc(OCCCCCOc2ccc(C(=N)N)cc2)cc1  EC50 (SYBR Green; GAMBIENSE): 0.009 µM
Cc1ccc(Cn2cc(C(=O)N/N=C/c3ccc([N+](=O)[O-])o3)c(=O)c3cc(Cl)ccc32)cc1  EC50 (resazurin; 72 h): 0.42 µM
Cc1cc(C)c(C#N)c(NCC(O)c2ccc(F)cc2)n1 (stereo not shown)  EC50 (resazurin; RHODESIENSE): 7.86 µM
Cc1ccc(Cn2cc(C(=O)N/N=C/c3ccc([N+](=O)[O-])s3)c(=O)c3cc(Cl)c(Cl)cc32)cc1  EC50 (resazurin; 72 h): > 4 µM
CCCCCC(=O)NC(Cc1ccc(N)cc1)C(=O)NC(Cc1ccc(N)cc1)C(=O)NC(CC(C)C)C(=O)C1(C)CO1 (stereo not shown)  EC50 (SYBR Green; 72 h): < 0.5 µM
Cc1cc(C)c(C#N)c(SCC(=O)c2cccc(N)c2)n1  EC50 (resazurin; RHODESIENSE): 41.4 µM
Cc1ccc(C(=O)Nc2ccc(S(=O)(=O)O)c3cc(S(=O)(=O)O)cc(S(=O)(=O)O)c23)cc1NC(=O)c1cccc(NC(=O)Nc2cccc(C(=O)Nc3cc(C(=O)Nc4ccc(S(=O)(=O)O)c5cc(S(=O)(=O)O)cc(S(=O)(=O)O)c45)ccc3C)c2)c1  EC50 (RHODESIENSE): 0.05 µM
